Experimental data taken from ChEMBL document CHEMBL4819106, “Aminopyrazole based CDK9 PROTAC sensitizes pancreatic cancer cells to venetoclax” (Bioorg Med Chem Lett, 2021).
Calls of active or inactive are those of the source. The calls are words filed in the database; no cut-off is given here.

Biological target: Protein cereblon/Cyclin-dependent kinase 9 (Homo sapiens, UniProt P50750+Q96SW2)
Experiment: Protac activity at CDK9/CRBN in human HEK293 cells assessed as degradation of CDK9 at 0.01 to 10 uM incubated for 24 hrs by Western blot analysis
Type: cell-based
Conditions: dose 0.01-10 µM
How it was run: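 HEK293 cells were treated with increasing concentrations (0.01–10 μM) for 24 hr. Lysates were analysed by western blot for CDK9 degradation.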

Chain of Protein cereblon/Cyclin-dependent kinase 9 (P50750 whole entry, looked up): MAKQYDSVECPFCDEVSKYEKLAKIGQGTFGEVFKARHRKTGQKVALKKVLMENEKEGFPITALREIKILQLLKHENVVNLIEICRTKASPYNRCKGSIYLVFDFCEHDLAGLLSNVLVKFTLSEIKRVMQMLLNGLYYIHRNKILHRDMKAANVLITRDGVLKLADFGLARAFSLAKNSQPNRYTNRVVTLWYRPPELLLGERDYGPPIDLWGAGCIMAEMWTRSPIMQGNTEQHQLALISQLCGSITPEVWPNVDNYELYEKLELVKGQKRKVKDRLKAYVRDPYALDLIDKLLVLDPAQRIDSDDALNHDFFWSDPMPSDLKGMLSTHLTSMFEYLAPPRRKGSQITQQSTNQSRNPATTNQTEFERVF
Chain of Protein cereblon/Cyclin-dependent kinase 9 (Q96SW2 whole entry, looked up): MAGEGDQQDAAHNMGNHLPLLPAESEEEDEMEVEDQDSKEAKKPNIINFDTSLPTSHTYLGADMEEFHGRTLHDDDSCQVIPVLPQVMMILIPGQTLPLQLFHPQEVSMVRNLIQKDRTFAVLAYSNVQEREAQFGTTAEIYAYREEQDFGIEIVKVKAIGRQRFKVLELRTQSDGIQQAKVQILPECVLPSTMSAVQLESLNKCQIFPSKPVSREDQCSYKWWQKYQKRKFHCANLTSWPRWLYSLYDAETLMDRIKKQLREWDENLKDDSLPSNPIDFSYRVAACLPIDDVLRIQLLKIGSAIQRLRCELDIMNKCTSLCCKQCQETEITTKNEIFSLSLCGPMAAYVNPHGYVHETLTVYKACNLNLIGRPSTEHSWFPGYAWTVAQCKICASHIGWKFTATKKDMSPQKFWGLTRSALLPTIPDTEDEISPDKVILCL

In the case of `O=C(COc1ccc(CC(=O)Nc2cc(C3CCC3)[nH]n2)cc1)NCCCOCCOCCOCCCNc1cccc2c1C(=O)N(C1CCC(=O)NC1=O)C2=O` (stereo unspecified), the Activity is reported as “inactive”.
